# According to PubChem BioAssay AID540324 (Johns Hopkins Ion Channel Center, 2011):
# Calls of active or inactive are those of the source.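 How the source made its calls: active means maximum inhibition above 30% at any tested concentration, with a dose response curve fitted; inactive means no inhibition at any dose or no dose response curve.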
# Assay: thallium flux inhibition in parental HEK293 cells, SAR follow-up, counter-screen for KCNK9 inhibitor project, cell-based, FluxOR thallium flux, concentration-response, set 2 (AID 540324)
# Conditions: FluxOR fluorescence ratio; series mostly up to 30 µM; flux ratio, lower = inhibition: at the top concentration
# Procedure, shortened: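 test system = parental HEK293 cells lacking KCNK9 expression | doses = Ten-concentration dilution series per compound | incubation = dye loading 90 min at room temperature in dark, compound exposure 20 min | measured by = fluorescence of thallium-sensitive FluxOR dye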
row,SMILES,"flux ratio, lower = inhibition"
1,Cc1cccc(C(=O)Nc2cccc(NC(=O)c3ccc(C(F)(F)F)cc3)c2)c1,0.196 (inactive)
2,COc1ccccc1C(=O)Nc1cccc(NC(=O)c2ccccc2OC(F)(F)F)c1,0.175 (inactive)
3,COc1ccccc1-c1n[nH]c(=S)n1C(C)C1CC2CCC1C2 (stereo not given),0.205 (inactive)
4,Cc1cccc(C(=O)Nc2cccc(NC(=O)c3ccccc3OCC(C)C)c2)c1,0.117 (inactive)
5,Cc1cccc(C(=O)Nc2cccc(NC(=O)c3ccccc3OC(F)(F)F)c2)c1,0.15 (inactive)
6,CCOc1ccccc1NC(=O)c1cccc(NC(=O)c2ccc(C)cc2)c1,0.163 (inactive)
7,Cc1cccc(C(=O)Nc2cccc(NC(=O)c3ccccc3)c2)c1,0.164 (inactive)
8,COc1ccccc1C(=O)Nc1cccc(NC(=O)c2ccccc2)c1,0.149 (inactive)
9,Cc1cccc(S(=O)(=O)Nc2cccc(NC(=O)c3ccccc3)c2)c1,0.165 (inactive)
10,COc1cccc(-c2n[nH]c(=S)n2C(C)C2CC3CCC2C3)c1 (stereo not given),0.135 (inactive)
11,COc1ccccc1NC(=O)c1cccc(NC(=O)CC2CCCC2)c1,0.154 (inactive)
12,O=C(Nc1cccc(NC(=O)c2cccc(C(F)(F)F)c2)c1)c1ccccc1,0.193 (inactive)
13,CC(c1ccco1)n1c(-c2ccoc2)n[nH]c1=S (stereo not given),0.214 (inactive)
14,O=C(Nc1cccc(NC(=O)c2cccc(F)c2)c1)c1ccccc1,0.188 (inactive)
15,O=C(Nc1cccc(NC(=O)c2ccccc2Cl)c1)c1ccccc1,0.17 (inactive)
16,CC(C1CC2CCC1C2)n1c(-c2ccco2)n[nH]c1=S (stereo not given),0.27 (inactive)
17,CCOc1ccccc1NC(=O)c1cccc(NC(=O)c2ccccc2Cl)c1,0.121 (inactive)
18,COc1ccccc1C(=O)Nc1cccc(NC(=O)c2ccccc2OC)c1,0.297 (inactive)

row,SMILES,"flux ratio, lower = inhibition"
1,CC(C1CC2CCC1C2)n1c(-c2ccoc2)n[nH]c1=S (stereo not given),0.153 (inactive)
2,COc1ccc(C(=O)Nc2cccc(NC(=O)c3ccccc3)c2)cc1,0.191 (inactive)
3,CCOc1ccccc1NC(=O)c1cccc(NC(=O)c2ccccc2OC(F)(F)F)c1,0.165 (inactive)
4,Cc1ccccc1-c1n[nH]c(=S)n1C(C)C1CC2CCC1C2 (stereo not given),0.377 (inactive)
5,Cc1cccc(C(=O)Nc2cccc(NC(=O)C3CCCCC3)c2)c1,0.17 (inactive)
6,CC(C)(C)c1ccc(C(=O)Nc2cccc(NC(=O)c3ccccc3)c2)cc1,0.185 (inactive)
7,CCOc1ccccc1NC(=O)c1cccc(NC(=O)C2CCCO2)c1 (stereo not given),0.189 (inactive)
8,CC(C1CC2CCC1C2)n1c(-c2ccc(Cl)cc2)n[nH]c1=S (stereo not given),0.322 (inactive)
9,CCOc1ccccc1NC(=O)c1cccc(C(=O)NC2CCCC2)c1,0.197 (inactive)
10,Cc1cccc(C(=O)Nc2cccc(NC(=O)c3cccc(C)c3)c2)c1,0.152 (inactive)
11,Cc1cccc(C(=O)Nc2cccc(NC(=O)c3ccc(C(C)(C)C)cc3)c2)c1,0.188 (inactive)
12,CCOc1ccccc1NC(=O)c1cccc(NC(=O)c2ccc(OC)cc2)c1,0.191 (inactive)
13,COc1ccccc1NC(=O)c1cccc(NC(=O)C2CCCCC2)c1,0.16 (inactive)
14,COc1ccccc1C(=O)Nc1cccc(NC(=O)c2ccccc2C)c1,0.148 (inactive)
15,COc1ccccc1NC(=O)c1cccc(NC(=O)c2ccccc2OC)c1,0.177 (inactive)
16,Cc1cccc(C(=O)Nc2cccc(NC(=O)c3ccccc3C)c2)c1,0.158 (inactive)
17,CC(C)n1c(-c2ccco2)n[nH]c1=S,0.144 (inactive)
